Measurements reported in ChEMBL document CHEMBL4715743, “Synthesis and biological evaluation of indole-2-carboxamides bearing photoactivatable functionalities as novel allosteric modulators for the cannabinoid CB1 receptor” (Eur J Med Chem, 2016).

Columns and labels:
[1] = target: Cannabinoid receptor 1 (Homo sapiens) (UniProt P21554); assay: Negative allosteric modulator activity at CB1 receptor (unknown origin) expressed in HEK293 cell membrane assessed as equilibrium dissociation constant using [3H]-CP55940 as radiolabelled orthosteric agonist incubated for 60 mins by liquid scintillation counting analysis; assay type: cell membranes; settings: filed as negative allosteric modulator
How it was run: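 HEK293 cells transiently transfected with CB1 (calcium phosphate), harvested at 24 h; membranes from nitrogen cavitation and 100,000 g pellet, kept in TME buffer (pH 7.4) with 7% sucrose. 4 µg membrane incubated 60 min with [3H]CP55940 at about its Kd in TME plus 0.1% fatty acid-free BSA. Nonspecific binding taken with 1 µM unlabeled CP55,940; filtration on GF/C. At least three experiments, each in duplicate.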

[2] = target: Cannabinoid receptor 1 (Homo sapiens) (UniProt P21554); assay: (§1) Negative allosteric modulator activity at CB1 receptor (unknown origin) expressed in HEK293 cell membrane assessed as reduction in CP55,940-induced [35S]GTPgammaS binding at 10 uM incubated for 60 mins by liquid scintillation counting analysis; assay type: functional, cell membranes; settings: filed as negative allosteric modulator
[3] = target: Cannabinoid receptor 1 (Homo sapiens) (UniProt P21554); assay: as §1, with “binding by measuring Emax of CP55,940” for “binding”, “3.2” for “10”, “analysis (reference value: 68.9 +/-1.7 fmol/mg)” for “analysis”; assay type: functional, cell membranes; settings: filed as negative allosteric modulator
[4] = target: Cannabinoid receptor 1 (Homo sapiens) (UniProt P21554); assay: Negative allosteric modulator activity at CB1 receptor (unknown origin) expressed in HEK293 cell membrane assessed as reduction in CP55,940-induced [35S]GTPgammaS binding incubated for 60 mins by liquid scintillation counting analysis; assay type: functional, cell membranes; settings: filed as negative allosteric modulator, dose 3.2-10 µM

Sequence of Cannabinoid receptor 1 (Homo sapiens) (P21554 whole entry): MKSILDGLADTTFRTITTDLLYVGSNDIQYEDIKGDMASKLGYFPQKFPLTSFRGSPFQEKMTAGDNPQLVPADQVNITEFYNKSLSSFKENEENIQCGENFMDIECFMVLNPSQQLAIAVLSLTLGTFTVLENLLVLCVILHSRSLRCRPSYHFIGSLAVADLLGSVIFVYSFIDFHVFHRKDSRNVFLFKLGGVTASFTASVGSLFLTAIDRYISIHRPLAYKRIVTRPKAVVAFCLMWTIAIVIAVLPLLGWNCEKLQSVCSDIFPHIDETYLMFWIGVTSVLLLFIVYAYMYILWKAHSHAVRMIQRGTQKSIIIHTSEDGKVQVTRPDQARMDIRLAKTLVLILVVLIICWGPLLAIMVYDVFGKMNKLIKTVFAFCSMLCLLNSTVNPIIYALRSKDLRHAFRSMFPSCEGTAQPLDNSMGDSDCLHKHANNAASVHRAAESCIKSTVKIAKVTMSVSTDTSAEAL

| Compound | Kb [1] [nM] | inhibition [2] [%] | Emax [3] [fmol/mg] | inhibition [4] |
| --- | --- | --- | --- | --- |
| CCCCCCc1c(C(=O)NCCc2ccc(C3(C(F)(F)F)N=N3)cc2)[nH]c2ccc(Cl)cc12 | 3280 |  |  |  |
| CCCCCCc1c(C(=O)NCCc2ccc(N=[N+]=[N-])cc2)[nH]c2ccc(Cl)cc12 | 314 | 100 | 34.1 | Dose-dependent effect |
| CCc1c(C(=O)NCCc2ccc(C(=O)c3ccccc3)cc2)[nH]c2ccc(Cl)cc12 | 254 | 100 | 41.3 | Dose-dependent effect |
| CN(C)c1ccc(CCNC(=O)c2[nH]c3ccc(Cl)cc3c2CN=[N+]=[N-])cc1 | 200 | 100 | 31.1 | Dose-dependent effect |

Now from value to compound:

| Kb [1] [nM] | inhibition [2] [%] | Emax [3] [fmol/mg] | inhibition [4] | Compound |
| --- | --- | --- | --- | --- |
| 6310 |  |  |  | [N-]=[N+]=NCc1c(C(=O)NCCc2ccc(C(=O)c3ccccc3)cc2)[nH]c2ccc(Cl)cc12 |
| 559 | 100 | 27 | Dose-dependent effect | CCCCCc1c(C(=O)NCCc2ccc(C(=O)c3ccccc3)cc2)[nH]c2ccc(Cl)cc12 |
| 784 |  |  |  | [N-]=[N+]=NCc1c(C(=O)NCCc2ccc(N3CCCCC3)cc2)[nH]c2ccc(Cl)cc12 |
